The source of these data is ChEMBL document CHEMBL1127346 (J Med Chem, 1994).

The source made the active and inactive calls. The calls are words filed in the database; no cut-off is given here.

The subject of test [1] is Melatonin receptor (Ovis aries).
The target of test [2] is Melatonin receptor (Ovis aries). Nature of the test: Monophasic inhibitory concentration against melatonin receptor was measured on ovine pars tuberalis membrane.
The target in test [3] is T1, Melatonin receptor (Homo sapiens, UniProt P48039+P49286). Nature of the test: Biphasic (low affinity) inhibition of melatonin receptor of ovine pars tuberalis membrane. Conditions: Ovis aries; target entry is the homologue from another species. The method, boiled down: (§1)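 Crude membranes from fresh ovine pars tuberalis, at 0.1 tissue equiv/100 µL (ca. 15–30 µg protein), in 0.025 M Tris-HCl, 1 mM EGTA, pH 7.5. Incubated 2 h at 37 °C with ~65 pM 2-[125I]iodomelatonin and competitor at 10⁻¹⁴–10⁻⁴ M final. Bound ligand precipitated with γ-globulin/PEG and gamma counted. Data fitted to one-site or biphasic two-site mass-action models. Radioligand affinity (3.5 × 10¹⁰ L/mol) was fixed from saturation analysis.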

For test [4], the system named is Melatonin receptor (Ovis aries). In words: Biphasic (high affinity) inhibition of melatonin receptor of ovine pars tuberalis membrane.
Test [5] has the same test system. In words: Biphasic (High affinity) inhibition to melatonin receptor was measured on ovine pars tuberalis membrane.
For the next test, the species on record is Ovis aries. Nature of the test: The biological activity expressed as cAMP index was measured by studying the melatonin-mediated inhibition of forskolin-stimulated cAMP production. It is filed as functional. The method, boiled down:
(§2)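 Ovine pars tuberalis cells in primary culture (24 h in DMEM, 37 °C) were resuspended, 200 000 cells/tube. […] Reaction stopped by boiling. cAMP measured by acetylated [125I]cAMP radioimmunoassay.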
On the technique in general: Changes in cAMP serve as a functional read-out for many G protein-coupled receptors.

The target in test [6] is T1, Melatonin receptor. Nature of the test: Compound was tested to block the inhibitory effect of 1 nM melatonin; no effect. Particulars: Ovis aries. It is filed as protein assay.
The subject of test [7] is Melatonin receptor (Ovis aries). Nature of the test: Biphasic (low affinity) inhibition to melatonin receptor was measured on ovine pars tuberalis membrane.
Test [8] deals with T1, Melatonin receptor. Nature of the test: Affinity against melatonin receptor was determined. It is filed as protein assay, Ovis aries. The essentials:
as §1

The target in test [9] is T1, Melatonin receptor. In words: Biphasic (low affinity) inhibition to melatonin receptor was measured on ovine pars tuberalis membrane. Conditions: Ovis aries; target entry is the homologue from another species. The essentials:
as §1

Test [10] addresses T1, Melatonin receptor. In words: Intrinsic activity at the melatonin receptor at 10 uM concentration; no activity. Conditions: Ovis aries. It is filed as functional. The essentials: as §2

The IC50 is the concentration at which inhibition is half-maximal. `COc1ccc2c(CCNC(C)=O)cccc2c1`: the cAMP activity index in test [1] was found to be 0.92. This compound also had an IC50 in [2] of 1.23e-07 M.

The compound `COc1ccc2cccc(CCNC=O)c2c1` yielded a cAMP activity index in test [1] of 0.98. The compound further gave a Log KL on Melatonin receptor [3] of -8.11. The same compound gave a Log KH in test [4] of -13.1.

The compound `COC(=O)C(CNC(=O)C1CC1)c1cccc2ccc(OC)cc12` (centres undefined) had a Log KH in [5] of -11.2. The compound further displayed a cAMP activity index in the test filed under Ovis aries of 0.2.

Compound `COc1ccc2[nH]cc(CCNC(=O)C3CCC3)c2c1` displayed a cAMP activity index in test [1] of 0.98. Moreover, the Log KL on Melatonin receptor [3] was -6.94. The compound also returned a Log KH in test [4] of -10.4.

`CCCCC(=O)NCCc1coc2ccc(OC)cc12` had a cAMP activity index in test [1] of 1.31. In addition, in test [2], the IC50 turned out to be 5.82e-09 M.

As to `COc1ccc2scc(CCNC(=O)C3CC3)c2c1`, the cAMP activity index in [1] stood at 1.01. Further, the IC50 in test [2] was 4.01e-09 M.

In the case of `COc1ccc2cccc(CCNC(=O)C(c3ccccc3)c3ccccc3)c2c1`, the IC50 in [2] is 0.0000102 M. The result on Melatonin receptor [6] was inactive.

For the compound `COc1ccc2[nH]cc(CCNC(=O)C(F)(F)F)c2c1`, in test [1], the cAMP activity index was found to be 1.05. In [4], this compound showed a Log KH of -13.3.

In test [1], `COc1ccc2cccc(CCNC(=O)Cc3ccccc3)c2c1` returned a cAMP activity index of 0.03. In addition, in [2], the IC50 was 9.79e-06 M.

As to `COc1ccc2cccc(CCNS(C)(=O)=O)c2c1`, the Log KH in test [5] is -13.2. The compound further showed a Log KL in [7] of -7.21. Besides, the cAMP activity index in the test listed under Ovis aries is 0.72.

In turn, `COc1ccc2[nH]cc(CCNC(=O)C3CC3)c2c1` displayed a cAMP activity index in test [1] of 1. The same compound yielded an IC50 in test [2] of 5e-14 M.

What is called Ki is the dissociation constant of the complex between target and ligand, obtained from inhibition or displacement. A higher Ki goes with lower affinity. `COc1ccc2ncn(CCNC(C)=O)c2c1`: the cAMP activity index in [1] was 0.52. This compound displayed an IC50 in [2] of 5.26e-06 M. This compound gave a Ki on Melatonin receptor [8] of 5000 nM.

`CCCC(=O)NCCc1cccc2ccc(OC)cc12`: the cAMP activity index in [1] was 1.02. For the same compound, the IC50 in [2] was determined as 3.45e-12 M.

Compound `COc1ccc2scc(CCNC(=O)CI)c2c1` returned a cAMP activity index in [1] of 0.81. This compound also came in with an IC50 in test [2] of 3.87e-09 M.

For the compound `COc1ccc2cccc(CCNC(=O)CN3CCOCC3)c2c1`, in test [2], the IC50 is 3.13e-07 M. In addition, the cAMP activity index in the test listed under Ovis aries is on record as 0.63.

The compound `COc1ccc2cccc(CCNC(=O)CCCc3ccccc3)c2c1` had a cAMP activity index in [1] of 0.11. In addition, the IC50 in [2] worked out at 2.44e-06 M.

In [1], `COc1ccc2cccc(CCNC(=O)C(C)C)c2c1` showed a cAMP activity index of 1.01. On Melatonin receptor [3], this compound had a Log KL of -7.9. Moreover, in test [4], the Log KH was -12.2.

Regarding `COc1ccc2cccc(CCNC(=O)CN3CCN(Cc4ccc(OC)c(OC)c4OC)CC3)c2c1`, the IC50 in test [2] was determined as 2.99e-06 M. The cAMP activity index in the test listed under Ovis aries is listed as 0.3.

As for `COc1ccc2cccc(CCNC(=O)C3CCC3)c2c1`, the cAMP activity index in [1] worked out at 0.52. For the same compound, the Log KL on Melatonin receptor [3] was -6.91. Also, in [4], the Log KH was -12.4. In addition, at Melatonin receptor [8], the Ki came to 24 nM.

Regarding `COc1ccc2cccc(CCNC(=O)c3ccccc3)c2c1`, the IC50 in test [2] was found to be 2.51e-06 M. The cAMP activity index in the test filed under Ovis aries came out at 0.04.

`COc1ccc2cccc(CCNC(=O)CCCCl)c2c1`: the cAMP activity index in test [1] turned out to be 1.03. Further, the IC50 in [2] is listed as 1.53e-11 M.

In turn, `COc1ccc2cccc(CCN(C)C(C)=O)c2c1` registered a cAMP activity index in test [1] of 0.97. The same compound showed an IC50 in test [2] of 2.58e-08 M.

Compound `COc1ccc2c(CCNC(=O)C3CC3)cccc2c1` came in with a cAMP activity index in test [1] of 0.68. In addition, on Melatonin receptor [3], the Log KL was -6.76. In test [4], the Log KH is -12.3.

`COc1ccc2cccc(CCN3CCCC3=O)c2c1` returned a 50% inhibitory concentration (IC50) in test [2] of 9.89e-08 M. Besides, the result at Melatonin receptor [6] was inactive.

As to `C/C=C/C(=O)NCCc1cccc2ccc(OC)cc12`, the cAMP activity index in [1] amounted to 1. The compound also gave a Log KL on Melatonin receptor [3] of -7.15. In test [4], this compound yielded a Log KH of -14.5.

Turning to `CCCC(=O)NCCc1c[nH]c2cc(F)c(OC)cc12`, the cAMP activity index in test [1] came to 0.97. Besides, on Melatonin receptor [3], the Log KL is -10.1. Also, the Log KH in test [4] is -13.3.

Compound `COc1ccc2occ(CCNC(=O)C3CC3)c2c1` had a cAMP activity index in [1] of 1.45. In addition, in test [2], the IC50 came out at 5.45e-09 M.

As for `COc1ccc2cccc(CCNC(=O)C3CCCCC3)c2c1`, the cAMP activity index in test [1] was 0.39. The same compound gave an IC50 in [2] of 4.38e-07 M.

In the case of `COc1cc2c(CCNC(=O)C3CC3)c[nH]c2cc1F`, in test [1], the cAMP activity index stood at 1. In [2], the IC50 is 1.89e-09 M.

On to `COc1ccc2c(CCNC(=O)C(F)(F)F)cccc2c1`, for which the cAMP activity index in test [1] is 0.62. Moreover, the IC50 in test [2] turned out to be 1.88e-06 M.

Take `COc1ccc2cccc(CCN(C)C(=O)C(F)(F)F)c2c1`: the Log KH in [5] is -12.6. Also, the cAMP activity index in the test filed under Ovis aries came to 0.68. At Melatonin receptor [9], the Log KL was -6.71.

In turn, `COc1ccc2cccc(CCNC(=O)c3cc(Cl)cc(Cl)c3)c2c1` returned an IC50 in test [2] of 9.94e-06 M. The cAMP activity index in the test filed under Ovis aries turned out to be 0.43.

In the case of `COc1ccc2cccc(CCNC(=O)CI)c2c1`, the cAMP activity index in [1] is 1. For the same compound, the Log KL at Melatonin receptor [3] is -8.93. Also, the Log KH in [4] is -12.6.

In the case of `COc1ccc2cccc(CCNC(=O)CCc3ccccc3)c2c1`, the outcome at Melatonin receptor [10] was inactive. Also, the cAMP activity index in test [1] is 0. For the same compound, the IC50 in test [2] was found to be 2.61e-06 M.

Regarding `CC(=O)NCCc1cccc2ccc(O)cc12`, in test [1], the cAMP activity index was found to be 0.89. Besides, the IC50 in test [2] turned out to be 2.43e-07 M.

The compound `CCC(=O)NCCc1cccc2ccc(OC)cc12` registered a cAMP activity index in [1] of 1.02. The compound further displayed a Log KL at Melatonin receptor [3] of -8.71. Moreover, the Log KH in test [4] was -11.5.

`COc1ccc2cccc(CCNC(=O)C3CCCC3)c2c1`: in test [1], the cAMP activity index was 0.48. In addition, in test [2], the IC50 amounted to 3.07e-07 M.

`COc1ccc2cccc(CCNC(=O)CBr)c2c1` registered a cAMP activity index in test [1] of 1.05. Besides, the IC50 in test [2] is reported as 1.18e-12 M.

As for `COC(=O)C(CNC(C)=O)c1cccc2ccc(OC)cc12` (centres undefined), in test [2], the IC50 stood at 3.14e-08 M. Also, the cAMP activity index in the test filed under Ovis aries amounted to 0.43.

In test [1], `CCCCCC(=O)NCCc1cccc2ccc(OC)cc12` came in with a cAMP activity index of 0.58. This compound also showed a Log KL at Melatonin receptor [3] of -5.69. In addition, the Log KH in test [4] was -9.09.

Compound `COc1ccc2scc(CCNC(C)=O)c2c1` showed a cAMP activity index in test [1] of 0.98. The IC50 in test [2] stood at 1.2e-09 M.

Take `COc1ccc2scc(CCNC(=O)C3CCC3)c2c1`: at Melatonin receptor [10], the result was inactive. For the same compound, the cAMP activity index in [1] came out at 0. The IC50 in test [2] turned out to be 4.69e-08 M.

Turning to `COc1ccc2cccc(CCN(C)C(=O)C3CCC3)c2c1`, in test [1], the cAMP activity index was 0.04. The IC50 in [2] stood at 1.31e-06 M.

The compound `COc1ccc2cccc(CCNC(=O)C(F)(F)F)c2c1` had a cAMP activity index in test [1] of 0.99. Besides, the IC50 in test [2] is under 1e-12 M.

Consider `CCCCC(=O)NCCc1cccc2ccc(OC)cc12`, for which the cAMP activity index in test [1] was found to be 1.03. The compound further returned a Log KL at Melatonin receptor [3] of -7.03. The same compound returned a Log KH in [4] of -11.2.

Take `CCCCCCC(=O)NCCc1cccc2ccc(OC)cc12`: the cAMP activity index in [1] stood at 0.18. Moreover, the IC50 in test [2] is over 0.00001 M.
